Measurements: article PMC1316110 (Nucleic Acids Research, 2005)

Key:
MtuLigA [1] = target: T1, MtuLigA (Mycobacterium tuberculosis, UniProt P9WNV1); assay: Mode of inhibition, Michaelis-Menten / Lineweaver-Burk kinetics; format: biochemical, M.tuberculosis; conditions: read-out: Km for NAD^+; absence of the inhibitor, 10% Me2SO
How it was run: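 Full-length recombinant MtuLigA (2 ng), 50 mM Tris–HCl pH 8.0, 5 mM DTT, 10 mM MgCl2, 10% Me2SO, 5′-32P-labelled nicked 40 bp duplex at 0.85 µM (saturating), NAD+ 0–50 µM, compound 0–250 or 0–450 µM; 1 h, 25°C. Ligation rate from gel scanning; Michaelis–Menten fit. Ki from apparent Km versus compound concentration. Mode from Lineweaver–Burk linear regression.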

T4 DNA ligase = target: T2, T4 DNA ligase (Enterobacteria phage T4, UniProt P00970); assay: In vitro ligase inhibition assay, 32P-labeled nicked 40 bp DNA substrate; format: biochemical, bacteriophage T4; conditions: read-out: IC50 T4Lig; 66 µM ATP, 10% Me2SO
T2 sequence (P00970 1-487): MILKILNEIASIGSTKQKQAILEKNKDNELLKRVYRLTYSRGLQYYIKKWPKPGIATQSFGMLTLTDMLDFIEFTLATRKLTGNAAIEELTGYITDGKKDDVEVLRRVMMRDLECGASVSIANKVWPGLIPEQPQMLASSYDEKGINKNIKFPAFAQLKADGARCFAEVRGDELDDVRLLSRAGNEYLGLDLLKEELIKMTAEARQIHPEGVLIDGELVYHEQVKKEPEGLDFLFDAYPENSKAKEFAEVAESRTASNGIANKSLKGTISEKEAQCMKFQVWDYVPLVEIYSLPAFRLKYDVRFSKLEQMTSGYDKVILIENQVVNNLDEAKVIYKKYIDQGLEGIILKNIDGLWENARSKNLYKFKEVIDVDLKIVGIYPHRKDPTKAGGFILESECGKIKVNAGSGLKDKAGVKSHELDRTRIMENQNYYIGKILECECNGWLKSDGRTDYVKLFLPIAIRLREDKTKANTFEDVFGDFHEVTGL

MtuLigA [2] = target: T1, MtuLigA; format: biochemical, M.tuberculosis; conditions: read-out: IC50 MtuLigA; 50 µM NAD+, 10% Me2SO, 1 h at 25°C

| Molecule | Km (MtuLigA [1]) | IC50 (T4 DNA ligase) | IC50 (MtuLigA [2]) |
| --- | --- | --- | --- |
| NC(=O)c1ccc[n+]([C@@H]2O[C@H](COP(=O)([O-])OP(=O)(O)OC[C@H]3O[C@@H](n4cnc5c(N)ncnc54)[C@H](O)[C@@H]3O)[C@@H](O)[C@H]2O)c1 [NAD] | 1560 nM | – | – |
| Chloroquine [Compound 6] | – | 3 ± 0.2 µM | 5 ± 0.3 µM |
| Doxorubicin [Compound 7] | – | 1600 ± 15 µM | – |
